Source: PubChem BioAssay (several laboratories)
Only some compounds are listed: those with a hit (about 3.8% of all), similar ones and a draw of the others.
MrgX1 antag: antagonists of human MrgX1 receptor; Q96LB2; MRGX1-HEK293 calcium flux, Fluo-4, BAM8-22 antagonism; stronger effect = lower value; B-score at 10 µM; 310,000 tested, 1.3% active; AID 588676;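 active = calcium-response B-score plate-corrected more than 3 library SD below zero, starting fluorescence within 5 deviations, no agonist response on first addition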;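 also: peak minus trough fluorescence over baseline after final BAM8-22 challenge near maximal dose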
Target sequence (Q96LB2 whole entry, looked up): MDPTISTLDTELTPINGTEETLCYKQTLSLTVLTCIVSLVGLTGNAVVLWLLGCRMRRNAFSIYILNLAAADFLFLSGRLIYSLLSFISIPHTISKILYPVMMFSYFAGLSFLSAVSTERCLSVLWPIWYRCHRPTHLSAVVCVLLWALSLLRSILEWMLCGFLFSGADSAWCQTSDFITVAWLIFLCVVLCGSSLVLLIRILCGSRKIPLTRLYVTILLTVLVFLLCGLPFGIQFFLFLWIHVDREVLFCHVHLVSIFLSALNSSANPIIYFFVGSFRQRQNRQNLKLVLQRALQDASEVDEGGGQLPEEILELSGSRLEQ
RGS4 act: RGS4 potentiation or activation; HEK293 M3R/inducible RGS4, carbachol calcium flux Fluo4; stronger effect = lower value; B-score at 10 µM; 310,000 tested, 0.92% active;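 active = B-score of the integrated calcium signal more than 4 SD below the library mean, with starting fluorescence not abnormally high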;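 also: negative B-score means reduced calcium response which marks RGS4 activation or potentiation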
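Also added: carbachol at ECmax as muscarinic agonist stimulus; Assay system: HEK293 cells with stable M3R and inducible RGS4; Timing: overnight RGS4 induction, 30 min dye load 37 °C, 20 min compound RT; Measured by: Fluo4-AM (2 µM) calcium-flux fluorescence, kinetic read.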
MrgX1 agonist: activates human MrgX1 receptor signaling | MrgX1-HEK293 cells, Fluo-4 calcium fluorescence, agonist mode; stronger effect = higher value | 310,000 tested, 0.44% active | B-score at 10 µM | Q96LB2;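 active = calcium response B-score plate-corrected fluorescence ratio at least 3 library SD, with starting fluorescence B-score inside 5 SD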
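System – MrgX1-expressing HEK293 cells · Incubation – cells plated overnight, dye loaded 0.5 h 37 °C, 0.5 h room temperature · Technique – kinetic Fluo-4 NW fluorescence of intracellular calcium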
RGS4 inh: human RGS4 inhibition. P49798. HEK293 M3R/RGS4 inducible, Fluo-4 calcium flux; stronger effect = higher value; triggered by carbachol at its EC20. B-score at 10 µM. 310,000 tested, 0.45% active;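 active = B-score, a plate-corrected calcium signal, over three deviations above library mean, with baseline fluorescence within five deviations of library mean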;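 also: RGS4 expression induced by doxycycline in cells with stable M3 receptor; B-score is computed from the integrated fluorescence ratio over baseline after carbachol; higher B-score means a larger calcium signal and so more RGS4 inhibition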
Target sequence (P49798 whole entry, looked up): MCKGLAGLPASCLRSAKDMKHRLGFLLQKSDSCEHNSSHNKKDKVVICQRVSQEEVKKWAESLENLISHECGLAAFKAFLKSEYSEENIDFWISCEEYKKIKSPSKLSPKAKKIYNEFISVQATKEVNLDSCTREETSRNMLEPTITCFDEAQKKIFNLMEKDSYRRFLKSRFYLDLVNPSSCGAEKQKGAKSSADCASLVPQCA
Lipid droplet: hepatic lipid droplet formation modulation; AML12 mouse hepatocytes, oleate lipid droplets, BODIPY imaging; inhibition, % at 6.5 µM; 240,000 tested, 0.4% active;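 active = lipid droplet intensity inhibited by at least 50%, with more than 500 cells counted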
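System: AML12 hepatocytes (mouse). Probe or stimulus: oleic acid at 100 µM to induce lipid droplet formation. Times: overnight treatment with compound plus oleate. Detection: Image-based BODIPY and DAPI two-channel analysis. Evaluation: percent inhibition of filter-corrected integrated lipid droplet intensity per well.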
MrgX1 PAM: human MrgX1 positive allosteric modulation, primary screen; B-score at 10 µM; Q96LB2; 310,000 tested, 0.63% active; MrgX1-HEK293, Fluo-4 calcium flux, FDSS; stronger effect = higher value;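 active = plate-corrected calcium response at least 3 library SD above typical, normal starting fluorescence, not activating the receptor alone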;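 also: compound read alongside a low EC10 to EC30 dose of BAM8-22 agonist; peak minus trough fluorescence over baseline measured at the second addition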
RGS4 block valid: validation of RGS4 inhibitors | AID 492999 | 1,700 tested, 65% active | shares compounds with RGS4 inh | HEK293 M3R/RGS4, carbachol calcium Fluo-4 fluorescence; carbachol added at its EC20; 0 = buffer wells, 100 = carbachol control | calcium response, % at 10 µM;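 active = duplicate-averaged calcium response above the buffer-only control mean plus 5 SD of those controls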;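 also: integrated fluorescence ratio F max minus min over baseline F0; higher response in RGS4-induced cells means RGS4 inhibition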
M3R Ca ctr: counter-screen for RGS4 inhibitors: effect in non-induced cells; shares compounds with RGS4 inh; HEK293 M3R non-induced, carbachol calcium Fluo-4; submaximal (EC20) carbachol stimulus; buffer wells 0%, carbachol control wells 100%; activity (percent), % at 10 µM; 1,900 tested, 20% active; AID 493000; call rule not given here;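 also: RGS4 induction absent so cells express M3R without RGS4; higher means more calcium signal and flags a non-specific hit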
RGS4 inh ctr2: second RGS4 inhibitor counter-screen in uninduced cells lacking carbachol; shares compounds with RGS4 inh; HEK293 M3R/RGS4 non-induced, Fluo-4 calcium, no carbachol; normalised: buffer wells 0%, carbachol wells 100%; calcium response (agonist-mode artifact), % at 10 µM; 1,900 tested, 22% active; AID 493001;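 active = duplicate-averaged calcium rise in uninduced cells above buffer wells' mean plus 5 SD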
An asterisk follows results filed as active; i = inactive; ? = inconclusive; . = not tested or not shown.

SMILES	MrgX1 antag	RGS4 act	MrgX1 agonist	RGS4 inh	Lipid droplet	MrgX1 PAM	RGS4 block valid	M3R Ca ctr	RGS4 inh ctr2
CCOC(=O)[C@@H]1[C@H]2COc3cc(OC)ccc3[C@H]2N2C(=O)N(c3ccc(C(F)(F)F)cc3)C(=O)[C@@]12C	i	i	i	i	-18	i	.	.	.
Cc1nc(CNC(=O)CC2C(=O)NCCN2Cc2cccc(Oc3ccccc3)c2)cs1 (stereo not drawn)	i	i	i	i	-17	i	.	.	.
O=C(N/N=C/C(Br)=C/c1ccccc1)c1n[nH]c2c1CCC2	i	i	i	5.1*	?	i	18%*	i	i
O=C(O)c1ccc(Nc2nc(-c3cc4ccccc4oc3=O)cs2)cc1O	.	i	.	15*	3	.	40%*	i	12%*
C/C(=N\N=C1\NC(=O)C(CC(=O)Nc2ccc(C)c(Cl)c2)S1)C(C)C (stereo not drawn)	i	i	i	i	18	i	.	30%*	i
CC1=Nc2nc(N3CCCCC3)c(C#N)c3c4c(nc(c23)N1)N(c1ccc(C(C)C)cc1)C(=O)C4	i	i	i	i	-34	i	.	.	.
CC1S/C(=N/N=C/c2cccs2)NC1=O (stereo not drawn)	i	i	i	i	-6	i	.	.	.
CCOC(=O)N1CCN(C(=O)CSCC(=O)Nc2nc(-c3ccc(OC)cc3)cs2)CC1	i	i	i	i	16	i	.	.	.
Cc1ccc(N(CCC#N)C(=O)COC(=O)c2ccccc2SCC(=O)N2CCCC2)cc1	i	i	i	i	.	i	.	.	.
Cc1nnc(Sc2cc(NCCCO)c([N+](=O)[O-])c3nonc23)s1	.	i	.	10*	-6	.	21%*	i	i
COc1ccc2oc(=N)c(C(=O)Nc3ccc(C)cc3)cc2c1	i	i	i	i	-4	i	.	.	.
O=C(OCCCOC(=O)c1ccc([N+](=O)[O-])o1)c1ccc([N+](=O)[O-])o1	i	i	i	i	.	i	.	.	.
Cc1n[nH]c(C)c1CCNC(=O)C1CCC(=O)N(CCc2cccc(F)c2)C1 (stereo not drawn)	i	i	i	i	-40	i	.	.	.
Cc1cc(NC(=O)CSC2=NS(=O)(=O)c3cc(F)ccc3N2)no1	i	i	i	i	.	i	.	.	.
COc1ccc(C(=O)CSc2nc3[nH]ncc3c(=O)[nH]2)cc1	i	i	i	i	2	i	.	.	.
Cc1cccc(N2CCN(C(=O)C3CCCN(S(=O)(=O)c4c(C)noc4C)C3)CC2)c1C (stereo not drawn)	i	i	i	i	.	i	.	.	.
COc1cccc(-c2c(C(=O)N/N=C/c3cccs3)nnn2-c2nonc2N)c1	-7.6*	i	i	i	3	i	.	40%*	i
COc1ccccc1CC1S/C(=N/N=C/c2ccco2)NC1=O (stereo not drawn)	i	i	i	i	-9	i	.	.	.
O=C(CCN1CCc2ccccc2C(c2ccccc2)C1)c1ccc2c(c1)OCCO2 (stereo not drawn)	i	i	43*	15*	-10	i	10%*	i	14%*
COc1ccc(-c2cc(C(=O)Nc3ccc(F)cc3F)no2)cc1	i	i	i	i	.	i	.	.	.
COc1cc(C2(c3ccc(O)c(OC)c3)C(=O)N(C)c3ccc(C)cc32)ccc1O	i	i	i	i	.	i	.	i	i
